Only some compounds are listed: those with a hit (about 2.7% of all), similar ones and a draw of the others.
ARFGAP1 inh – inhibits rat ARF GTPase activating protein 1. inhibition, % at 16.5 µM. 360,000 tested, 0.26% active. AID 651572. Arfgap1-stimulated ARF1 GTP hydrolysis, GDP FP detection. Q62848;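 active = inhibition above a per-plate limit, mean inhibition of low control wells plus 3 SD, cut at about 25% in these data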;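 note: 0% = DMSO wells with enzyme and 100% = wells lacking Arfgap1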
Target sequence (Q62848 1-136 limits assumed): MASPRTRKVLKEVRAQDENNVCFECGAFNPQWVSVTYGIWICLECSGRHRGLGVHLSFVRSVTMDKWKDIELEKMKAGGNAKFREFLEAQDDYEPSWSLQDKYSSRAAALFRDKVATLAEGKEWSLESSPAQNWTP
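Material: truncated rat Arfgap1 GAP domain; Incubation: compound-enzyme preincubation 20 min, reaction 120 min, detection 60 min, 25 °C; Read-out: percent inhibition of Arfgap1-stimulated GTP hydrolysis; Technique: FP, GDP Alexa 633 tracer displaced from anti-GDP antibody, 620/688 nm; Controls: No-Arfgap1 wells (100%) versus DMSO full-reaction wells (0%); Replication: single well per compound.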
PAFAH1B2 inh – blocks human PAF acetylhydrolase 1b catalytic subunit 2 | P68402 | recombinant PAFAH1B2, FP-rhodamine activity probe, fluorescence polarization | inhibition, % at 3.39 µM | 340,000 tested, 1.2% active;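 active = inhibition above the mean of all tested compounds plus 3 SD, cut at about 24% in these data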;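 note: 0% = enzyme with DMSO and 100% = wells lacking PAFAH1B2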
Target sequence (P68402 whole entry, looked up): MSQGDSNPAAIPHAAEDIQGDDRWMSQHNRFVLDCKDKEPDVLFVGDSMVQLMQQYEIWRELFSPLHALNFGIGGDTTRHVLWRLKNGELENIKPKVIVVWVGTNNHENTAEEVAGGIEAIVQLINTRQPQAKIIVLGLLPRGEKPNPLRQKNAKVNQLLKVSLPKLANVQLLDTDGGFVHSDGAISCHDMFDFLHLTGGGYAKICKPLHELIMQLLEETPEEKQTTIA
pPAFAH inh – inhibitors of human plasma PAF acetylhydrolase (pPAFAH) | Q13093 | recombinant pPAFAH, FP-rhodamine probe fluorescence polarization | inhibition, % at 3.39 µM | 330,000 tested, 1.5% active;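 active = inhibition above the mean inhibition across the screen plus 3 SD, cut at about 25% in these data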;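 note: inhibitors block binding of the rhodamine activity-based probe so polarization drops; 0% = enzyme with DMSO and 100% = wells lacking pPAFAH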
ASAP1 GAP inh – blocks human ASAP1-stimulated Arf1 GTP hydrolysis; GDP FP detection; inhibition, % at 16.5 µM; 360,000 tested, 0.19% active; Q9ULH1; in the data active = inhibition above about 25%;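 note: 0% = vehicle with enzyme and substrate and 100% = no enzyme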
PAFAH1B3 FP inh – blocks human PAF acetylhydrolase 1B catalytic subunit 3; 340,000 tested, 0.28% active; recombinant PAFAH1B3, FP-rhodamine probe, fluorescence polarization; inhibition, % at 3.39 µM; Q15102;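 active = inhibition above the screen-wide average of all tested compounds plus 3 SD, cut at about 25% in these data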;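 note: 0% = enzyme with DMSO only and 100% = wells lacking PAFAH1B3 protein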
Target sequence (Q15102 whole entry, looked up): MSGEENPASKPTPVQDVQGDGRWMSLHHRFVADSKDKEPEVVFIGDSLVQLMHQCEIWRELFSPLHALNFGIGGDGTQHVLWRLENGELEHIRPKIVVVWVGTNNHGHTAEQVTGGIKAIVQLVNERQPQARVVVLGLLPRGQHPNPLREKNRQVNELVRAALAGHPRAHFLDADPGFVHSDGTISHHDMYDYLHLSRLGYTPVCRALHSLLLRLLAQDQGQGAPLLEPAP
PAFAH2 inh – PAFAH2 (human) inhibition; inhibition, % at 3.39 µM; 340,000 tested, 0.99% active; Q99487; recombinant PAFAH2, FP-rhodamine activity probe, fluorescence polarization;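 active = inhibition above the mean over all tested compounds plus 3 SD, cut at about 30% in these data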;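 note: inhibitors block probe labeling of enzyme so polarization drops; 0% = enzyme with DMSO and 100% = wells lacking PAFAH2 protein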
Active calls of the source: *; x = no result given.

SMILES	ARFGAP1 inh	PAFAH1B2 inh	pPAFAH inh	ASAP1 GAP inh	PAFAH1B3 FP inh	PAFAH2 inh
O=C(Cn1c2ccccc2c(=O)c2ccccc21)N/N=C/c1ccc(N2CCCC2)c([N+](=O)[O-])c1	6.5	4.9	4.8	-2.3	7.2	8.7
Cc1cccc(NC(=O)CN2C(=O)S/C(=C\c3ccc(O)c([N+](=O)[O-])c3)C2=O)c1	-3.8	6.6	29.4*	3.4	26.3*	26.6
CCc1ccc(/C=N/Nc2nn[nH]n2)cc1	-1.4	5.7	-0.2	-5.5	11.1	-0.9
COc1ccccc1C1=NC(c2ccc(C)cc2)N=C1C (stereo not given)	-11.0	7.7	24.6*	1.6	7.9	-3.5
N#CCC(=O)Nc1ccc(C(=O)OCC(=O)N2CCCC2=O)cc1	2.6	-2.8	-0.9	-5.1	5.5	4.9
COc1ccc(CCNC(=O)c2ccc(CSc3ccccc3)o2)cc1	-13.3	16.0	25.2*	-13.8	0.3	-3.6
O=C(C(c1ccccc1)c1ccccc1)N1CCN(Cc2ccc(Br)cc2)CC1	-6.6	24.3*	-0.6	11.8	4.0	-3.7
Cc1ccc(-c2c3c(nc4sc(C(N)=O)c(N)c24)CCC3)cc1	5.7	-7.2	28.3*	2.4	4.5	0.0
Cc1cc(C)cc(Nc2ccc(C(=O)O)cc2N)c1	-4.9	6.1	18.3	5.2	12.4	16.8
CC(=O)Nc1ccc(C=NNc2ccc([N+](=O)[O-])cc2S(=O)(=O)Nc2ccccc2C(=O)O)cc1	7.2	3.5	26.1*	5.1	2.1	1.4
O=C(OCCc1cc2ccccc2c(=O)o1)c1ccc2c(c1)OCO2	4.0	0.5	5.2	-12.5	-0.1	8.4
CC(CC(=O)Nc1ccc2c(c1)OCO2)c1ccccc1 (stereo not given)	-6.5	2.4	8.2	3.7	9.5	5.2
CCC(C)N(Cc1ccc(OC)cc1OC)S(=O)(=O)c1cc(Br)ccc1Br (stereo not given)	7.8	x	x	-4.3	x	x
CCCCCOC(=O)C1=C(C)NC(=O)NC1c1ccc2c(c1)OCO2 (stereo not given)	-3.8	8.8	4.8	-1.3	2.4	8.2
N#Cc1c(NC(=O)Cn2cnc3ccccc3c2=O)oc(-c2ccccc2)c1-c1ccccc1	-8.9	29.1*	15.8	-5.8	5.6	2.4
O=C1CC(SCc2nc3ccccc3[nH]2)C(=O)N1c1ccc(F)c(Cl)c1 (stereo not given)	4.0	28.8*	2.0	-8.3	4.9	2.0
Cn1c(CNS(=O)(=O)c2ccc(Br)cc2)n[nH]c1=S	-1.5	24.4*	6.9	-3.0	9.8	4.1
CC(=O)NCc1ccc(S(=O)(=O)NC(C(=O)O)C(C)C)cc1 (stereo not given)	2.5	2.2	-1.2	-12.2	2.2	1.4
Cc1ccc(NS(=O)(=O)c2ccc(C(=O)NC3CCN(Cc4ccccc4)CC3)cc2)cc1	-0.3	3.9	26.2*	-0.3	6.7	-3.8
C[C@H](c1ccccc1)N1C[C@@H](COCc2ccccc2)Oc2cccc(Oc3ccc(F)cc3)c2S1(=O)=O	2.1	x	x	-3.0	x	x
O=C(CSc1ccccc1C(=O)O)NC1CCCCCC1	-0.3	7.6	5.7	-2.7	7.3	6.8
COc1ccc2[nH]cc(CCNC(=O)COc3cc(C)cc4oc(=O)cc(C)c34)c2c1	-13.8	24.9*	2.8	11.4	6.5	16.3
CCCC(C)C(=O)Nc1nc(C)c(-c2csc(Nc3cc(OC)ccc3OC)n2)s1 (stereo not given)	5.8	4.6	28.5*	-7.3	9.0	-4.9
COC(=O)Cc1nnn2c1[C@H](C)[C@@H](OC)c1cccc(Cl)c1-2	0.1	x	x	1.6	x	x
COc1ccc(C2=CC3=C(Br)C(=O)C(C)(OC(=O)c4cccs4)C(=O)C3=CO2)cc1 (stereo not given)	-1.7	9.1	28.2*	6.0	1.0	10.4
SMILES	ARFGAP1 inh	PAFAH1B2 inh	pPAFAH inh	ASAP1 GAP inh	PAFAH1B3 FP inh	PAFAH2 inh
O=C(O)/C=C\C(=O)Nc1ccc(N2CCN(c3ccc(Cl)cc3)CC2)cc1	4.7	24.7*	15.3	2.9	4.4	4.8
CC(C)(C)OC(=O)N1CCC[C@@H]1C(=O)N1CCC[C@@H]1C(=O)NCc1ccccc1	-2.9	x	x	5.0	x	x
O=C(CCn1nnc2ccccc21)Nc1nnc(Cc2ccccc2)s1	4.8	27.0*	7.7	23.2	8.3	14.2
CC(=O)OCc1c(C(F)(F)F)nn(C)c1SCc1ccc(Cl)cc1	-2.1	29.5*	1.7	1.6	3.5	1.7
COc1ccccc1OCCC(=O)OCC(=O)Nc1ncc(Cl)cc1Cl	5.6	-0.2	26.0*	-5.2	0.5	15.0
O=C(Nc1nc(-c2ccccc2)cs1)c1ccc(=O)[nH]c1	0.2	-0.8	-1.9	7.1	0.6	-5.1
COc1cccc(C(=O)NNC(=O)c2ccc(NS(=O)(=O)c3cccs3)cc2)c1OC	-0.1	2.1	25.6*	9.1	1.9	3.5
Cc1ccc(NS(=O)(=O)c2ccc(C(=O)N3CCN(c4ccccn4)CC3)cc2)cc1	1.2	6.1	25.3*	8.8	-0.3	-1.5
Cc1ccc(C(=O)Nc2ncc(Cc3ccc(F)cc3)s2)o1	2.4	28.2*	2.2	3.7	1.8	6.4
CN1CCN(S(=O)(=O)c2ccc(Sc3nnnn3-c3ccccc3)c([N+](=O)[O-])c2)CC1	1.4	38.5*	-1.4	10.3	9.1	10.1
COc1ccccc1OCC(=O)Nc1ccc(N2CCCCC2)cc1	-2.9	1.8	4.2	2.1	4.9	6.1
O=C(Cc1c[nH]c2ccccc12)Nc1ccc(Nc2cccnc2)c(-c2ccc(Oc3ccccc3)cc2)c1	17.4	x	x	6.4	x	x
O=[N+]([O-])c1ccccc1S(=O)(=O)N1CCN(S(=O)(=O)c2ccc3c(c2)OCCO3)CC1	x	-3.1	1.5	x	-3.3	-3.0
Cc1nnc(-c2cccc(Br)c2)c2cn(-c3ccccc3)nc12	-1.2	6.1	24.6*	12.1	7.1	-6.0
O=C(NCc1ccco1)c1cc2c(s1)CSC2	x	x	27.8*	x	x	x
CC(C)c1ccc(N(CC(=O)N2CCN(Cc3ccccc3)CC2)S(C)(=O)=O)cc1	-0.1	-2.2	-3.6	10.7	9.9	-13.4
Cc1cc(S(=O)(=O)N2CCN(CC(=O)N(C)Cc3ccccc3)CC2)ccc1Br	0.6	11.9	x	7.2	5.7	4.0
O=C(NCc1ccc(F)cc1)C1CCN(S(=O)(=O)c2ccc(Br)s2)CC1	11.7	25.3*	3.5	5.8	2.1	-10.8
O=C(Nc1c(-c2ccccc2)[nH][nH]c1=O)c1ccc2c(c1)OCO2	-0.1	x	x	-5.1	x	x
O=C(O)CCC1(CCC(=O)O)CCCC(CCC(=O)O)(CCC(=O)O)C1=O	-6.6	4.0	x	-12.6	14.3	10.7
COc1ccccc1Cc1c(-c2cccc(Cl)c2)nc2c3ccccc3ccn12	12.4	x	x	-1.7	x	x
CCOc1cc(CNCc2cccnc2)ccc1OCC(=O)NC(C)(C)C	0.2	2.1	1.5	21.9	1.6	-4.2
COc1ccc2c(c1)c(/C=N/Nc1ccc(C(=O)O)cc1)c(C)n2C	-2.9	3.2	25.0*	5.7	8.3	5.8
CN(Cc1ccccc1)C(=O)CN1CCN(S(=O)(=O)c2ccc(Cl)c(Cl)c2)CC1	-14.3	30.0*	0.7	8.3	5.8	-0.5

Screens: PubChem BioAssay, The Scripps Research Institute Molecular Screening Center
